Legend:
[1] = test system: P388; assay: Minimum effective dose observed for the substrate; format: functional; settings: Mus musculus, read-out: MED
Summary of the method: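 Same ip P388 leukemia model with ip dosing; minimum effective dose taken as lowest mg/kg per dose giving %T/C ≥ 125, with concurrent mitomycin C values.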

[2] = test system: P388; assay: Compound (6.4 mg/kg) was tested in vivo against P388 lymphocytic leukemia screen for Median survival time; format: functional, Mus musculus
Summary of the method: (§1)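 Murine P388 lymphocytic leukemia, tumour implanted ip and drug also given ip; testing at Bristol-Myers. Median survival time recorded at the optimal dose (mg/kg per dose) beside concurrently run mitomycin C control; %T/C = treated median survival/control median survival × 100.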

[3] = test system: P388; assay: Compound (25.6 mg/kg) was tested in vivo against P388 lymphocytic leukemia screen for Median survival time; format: functional, Mus musculus; summary of the method: as §1
[4] = test system: P388; assay: Compound (51.2 mg/kg) was tested in vivo against P388 lymphocytic leukemia screen for Median survival time; format: functional, Mus musculus; summary of the method: as §1

Compound | minimal effective dose [1] | T/C [2] | T/C [3] | T/C [4]
CO[C@@]12[C@H](COC(N)=O)c3c(O)c(/N=N/C(=O)c4cccs4)c(C)c(O)c3N1C[C@@H]1N[C@@H]12 | 0.8 mg/kg | 140% | – | –
CO[C@@]12[C@H](COC(N)=O)c3c(O)c(/N=N/C(=O)c4cccnc4)c(C)c(O)c3N1C[C@@H]1N[C@@H]12 | 12.8 mg/kg | – | 150% | –
CO[C@@]12[C@H](COC(N)=O)c3c(O)c(/N=N/C(=O)OC(C)(C)C)c(C)c(O)c3N1C[C@@H]1N[C@@H]12 | 0.8 mg/kg | – | 160% | –
CCOC(=O)/N=N/c1c(C)c(O)c2c(c1O)[C@@H](COC(N)=O)[C@@]1(OC)[C@H]3N[C@H]3CN21 | 0.8 mg/kg | – | 180% | –
CO[C@@]12[C@H](COC(N)=O)c3c(O)c(/N=N/C(=O)OCC4c5ccccc5-c5ccccc54)c(C)c(O)c3N1C[C@@H]1N[C@@H]12 | 0.8 mg/kg | – | 195% | –
CO[C@@]12[C@H](COC(N)=O)c3c(O)c(/N=N/C(=O)c4ccccc4)c(C)c(O)c3N1C[C@@H]1N[C@@H]12 | 0.8 mg/kg | – | 150% | –
CO[C@@]12[C@H](COC(N)=O)c3c(O)c(/N=N/C(=O)OCc4ccccc4)c(C)c(O)c3N1C[C@@H]1N[C@@H]12 | 1.6 mg/kg | 185% | – | –
CO[C@@]12[C@H](COC(N)=O)c3c(O)c(/N=N/C(C)=O)c(C)c(O)c3N1C[C@@H]1N[C@@H]12 | 1.6 mg/kg | – | – | 190%

From ChEMBL document CHEMBL1124331, “Mitomycin C analogues with a substituted hydrazine at position 7. Synthesis, spectral properties, and biological activity” (1989)
